In ChEMBL document CHEMBL1142598, “Phytochemistry and antifungal properties of the newly discovered tree Pleodendron costaricense” (2006):
Values after ≈ are worked out from the molar mass of the structure shown.

Assays:
Saccharomyces cerevisiae = assay: Antifungal activity against Saccharomyces cerevisiae after 48 hrs by NCCLS M27A method; assay type: functional
In short: (§1)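 Yeast-like strain grown on SD agar at 30 °C. One colony cultured overnight in SD broth at 30 °C to OD600 0.6–0.9, then diluted 1:5000 in SD broth. Broth microdilution from 20 mg/mL stocks in 95% EtOH, with 4-fold serial dilution and a no-compound negative column. Incubated 30 °C, 48 h. MIC is the lowest concentration giving ≥80% growth reduction.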

Candida albicans [1] = assay: Antifungal activity against wild type Candida albicans Al-1 after 48 hrs by NCCLS M27A method; assay type: functional; in short: as §1
Candida albicans [2] = assay: Antifungal activity against azole-resistant Candida albicans D10 after 48 hrs by NCCLS M27A method; assay type: functional; in short: as §1
Candida albicans [3] = assay: Antifungal activity against azole-resistant Candida albicans CN1A after 48 hrs by NCCLS M27A method; assay type: functional; in short: as §1
Cryptococcus neoformans = assay: Antifungal activity against Cryptococcus neoformans after 48 hrs by NCCLS M27A method; assay type: functional; in short: as §1
Scheffersomyces shehatae = assay: Antifungal activity against Candida shehatae after 48 hrs by NCCLS M27A method; assay type: functional; in short: as §1
Scedosporium boydii = assay: Antifungal activity against Pseudallescheria boydii after 48 hrs by NCCLS M27A method; assay type: functional
In short: (§2)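 Filamentous fungi grown on Sabouraud dextrose (SD) agar at 30 °C. Hyphae-containing agar block blended in SD broth, then diluted 1:5000 in SD broth. Broth microdilution in SD broth from 20 mg/mL stocks in 95% EtOH, with 4-fold serial dilution and a no-compound negative column. Incubated 30 °C, 48 h. MIC is the lowest concentration giving ≥80% growth reduction.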

Alternaria alternata = assay: Antifungal activity against Alternaria alternata after 48 hrs by NCCLS M27A method; assay type: functional; in short: as §2
Candida albicans [4] = assay: Antifungal activity against wild type Candida albicans Al-1 in presence of dillapiol; assay type: functional
In short: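 Synergy run by a similar broth-microdilution MIC method in C. albicans Al-1. One-row 2-fold serial dilution starting at 1000 µg/mL, testing compound alone, dillapiol alone, and compound plus dillapiol (1:5). FIC is the MIC in combination divided by the MIC alone. FICI is the dillapiol FIC plus the compound FIC.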

Candida albicans [5] = assay: Potentiation of drimane-type sesquiterpene-induced antifungal activity against wild type Candida albicans Al-1 assessed as fractional inhibition concentration index; assay type: functional
In short: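 Broth microdilution in Sabouraud dextrose broth against C. albicans Al-1 (wild type), incubated at 30 °C for 48 h. Each sesquiterpene was tested alone, dillapiol alone, and the two combined at 1:5. A one-row 2-fold serial dilution started at 1000 µg/mL. MIC was the lowest concentration giving ≥80% growth reduction. FICI = FIC of dillapiol + FIC of compound, where FIC = MIC in combination / MIC alone.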

Exophiala dermatitidis = assay: Antifungal activity against yeast-like Wangiella dermatitidis after 48 hrs by NCCLS M27A method

SMILES	MIC (Saccharomyces cerevisiae) [µg/mL]	MIC (Candida albicans [1]) [µg/mL]	MIC (Candida albicans [2]) [µg/mL]	MIC (Candida albicans [3]) [µg/mL]	MIC (Cryptococcus neoformans) [µg/mL]	MIC (Scheffersomyces shehatae) [µg/mL]	MIC (Scedosporium boydii) [µg/mL]	MIC (Alternaria alternata) [µg/mL]	MIC (Candida albicans [4]) [µg/mL]	fractional inhibitory concentration index (FICI) (Candida albicans [5])	MIC (Exophiala dermatitidis) [µg/mL]
COc1ccc2cc3[n+](cc2c1OC)CCc1cc2c(cc1-3)OCO2.[Cl-] [BERBERINE CHLORIDE]	78.1	31.3	31.3	15.6	31.3	7.8	62.5	125	15.6	0.5	31.3
CC(=O)O[C@@H]1C=C2C(=O)OC[C@]2(O)[C@@]2(C)CCCC(C)(C)[C@H]12 [CINNAMOSMOLIDE]	1250 (≈ 4050 µM)	1250 (≈ 4050 µM)	156 (≈ 506 µM)	23.4 (≈ 75.9 µM)	625 (≈ 2030 µM)	625 (≈ 2030 µM)	78.1 (≈ 253 µM)	–	–	–	313 (≈ 1020 µM)
CC1(C)CCC[C@@]2(C)[C@H]1[C@@H](O)C=C(C=O)[C@]2(O)C=O [MUKAADIAL]	–	1000 (≈ 3750 µM)	–	–	–	–	–	–	250	0.8	–
C=CCc1cc2c(c(OC)c1OC)OCO2 [DILLAPIOLE]	–	500 (≈ 2250 µM)	–	–	–	–	–	–	–	–	–
CC(=O)O[C@H]1C=C(C=O)[C@](O)(C=O)[C@@]2(C)[C@H](OC(C)=O)CCC(C)(C)[C@H]12 [PARRITADIAL]	–	1000 (≈ 2730 µM)	–	–	–	–	–	–	250	1.5	–
CC(=O)O[C@@H]1C=C(C=O)[C@](O)(C=O)[C@@]2(C)CCCC(C)(C)[C@H]12 [CINNAMODIAL]	31.3 (≈ 102 µM)	62.5 (≈ 203 µM)	15.6 (≈ 50.6 µM)	62.5 (≈ 203 µM)	31.3 (≈ 102 µM)	31.3 (≈ 102 µM)	125 (≈ 405 µM)	3.9 (≈ 12.6 µM)	15.6	0.3	15.6 (≈ 50.6 µM)
CC(=O)N1CCN(c2ccc(OCC3COC(Cn4ccnc4)(c4ccc(Cl)cc4Cl)O3)cc2)CC1 (centres undefined) [KETOCONAZOLE]	1.2 (≈ 2.26 µM)	0.4 (≈ 0.753 µM)	93.8 (≈ 177 µM)	93.8 (≈ 177 µM)	0.04 (≈ 0.0753 µM)	–	93.8 (≈ 177 µM)	–	–	–	31.3 (≈ 58.9 µM)
